# Activity calls are given as the source filed them.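 Rule for the calls: active = inhibition of 30% or more at any tested concentration; inactive = the rest.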
# Molecular target: Aspartyl aminopeptidase (Homo sapiens) (UniProt Q9ULA0)
# Assay: human M18AAP aspartyl aminopeptidase inhibitors, dose response, counter-screen for PfM18AAP inhibitor project, biochemical, QFRET fluorogenic substrate, set 2 (AID 602221)
# Settings: recombinant hM18AAP, H-Glu-NHMec fluorogenic cleavage; for inhibition: at 100 µM (top of the series)
# Outline: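 Measure: % inhibition and IC50, curve bounds fixed 0–100; Test system: recombinant human M18 aspartyl aminopeptidase; Input: hM18AAP at 5 µg/mL final; Measured by: fluorescence, ex 370/em 460 nm; Replication: triplicate; Buffer or medium: Tris pH 7.5 with CoCl2 and 2% DMSO; Times: 90 min reaction, room temperature; Reagent: H-Glu-NHMec substrate, 0.1 mM.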
SMILES,inhibition,IC50 [µM]
COc1ccc(CCCN2CCN(C)CC2)cc1OC,inactive,–
CN1CCN(CCCc2ccc(O)c(O)c2)CC1,–,6.49
Oc1ccc(CCNc2c3ccccc3nc3ccccc23)cc1O,–,0.95
CN1CCN(c2nc(-c3ccc(O)c(O)c3)cs2)CC1,–,3.7
CCc1ccc(NC(=O)Cc2nc(-c3ccc(O)c(O)c3)cs2)cc1,–,6.04
Oc1ccc(CCNc2ccnc3ccccc23)cc1O,–,7.26
Oc1ccc(-c2csc(NC3CCCC3)n2)cc1O,–,4.78
Oc1ccc(-c2csc(Nc3ncccn3)n2)cc1O,–,2.25
CN1CCN(CCc2ccc(O)c(O)c2)CC1,–,29.3
COc1ccc(CCNC(c2ccccc2)c2ccccc2)cc1OC,inactive,–
